Test results reported in ChEMBL document CHEMBL1154983, “Arylpiperazine-containing pyrrole 3-carboxamide derivatives targeting serotonin 5-HT(2A), 5-HT(2C), and the serotonin transporter as a potential antidepressant” (Bioorg Med Chem Lett, 2010).

Columns and labels:
[1] = biological target: 5-hydroxytryptamine receptor 7 (Homo sapiens, UniProt P34969); assay: Inhibition of 5HT7 receptor
[2] = biological target: 5-hydroxytryptamine receptor 6 (Homo sapiens, UniProt P50406); assay: Inhibition of 5HT6 receptor
Chain of 5-hydroxytryptamine receptor 6 (P50406 whole entry): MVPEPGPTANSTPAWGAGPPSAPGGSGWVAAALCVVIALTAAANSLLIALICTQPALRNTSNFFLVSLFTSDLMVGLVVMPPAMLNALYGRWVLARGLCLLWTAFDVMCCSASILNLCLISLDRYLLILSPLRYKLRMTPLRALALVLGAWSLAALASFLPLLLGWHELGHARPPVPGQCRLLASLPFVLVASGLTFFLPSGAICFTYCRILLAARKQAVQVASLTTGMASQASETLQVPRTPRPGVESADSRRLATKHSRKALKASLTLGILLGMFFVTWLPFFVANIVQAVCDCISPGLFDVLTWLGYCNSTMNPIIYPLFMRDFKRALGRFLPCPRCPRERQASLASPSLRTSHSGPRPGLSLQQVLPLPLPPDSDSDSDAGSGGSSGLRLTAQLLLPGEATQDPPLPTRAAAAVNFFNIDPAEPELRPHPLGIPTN

[3] = biological target: Cytochrome P450 2C9 (Homo sapiens, UniProt P11712); assay: Inhibition of CYP2C9; assay type: ADME
Chain of Cytochrome P450 2C9 (P11712 whole entry): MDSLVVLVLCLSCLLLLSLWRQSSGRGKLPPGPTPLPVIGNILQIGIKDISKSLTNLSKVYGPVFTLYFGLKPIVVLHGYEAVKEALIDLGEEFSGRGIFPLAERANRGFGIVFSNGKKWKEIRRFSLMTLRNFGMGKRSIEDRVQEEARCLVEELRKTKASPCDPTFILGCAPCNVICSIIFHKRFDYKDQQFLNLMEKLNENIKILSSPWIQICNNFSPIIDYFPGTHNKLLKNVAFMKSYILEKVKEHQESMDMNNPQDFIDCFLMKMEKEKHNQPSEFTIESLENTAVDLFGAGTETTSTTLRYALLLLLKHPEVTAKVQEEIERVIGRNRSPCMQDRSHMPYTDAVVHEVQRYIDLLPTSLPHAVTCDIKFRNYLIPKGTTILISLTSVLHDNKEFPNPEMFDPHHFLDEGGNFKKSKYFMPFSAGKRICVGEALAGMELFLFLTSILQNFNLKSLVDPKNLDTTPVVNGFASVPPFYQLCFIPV

[4] = system: Mus musculus; assay: Antidepressant activity in mouse assessed as decrease in duration of immobility at 10 mg/kg, po during final 5 mins of the 6 mins session by forced swimming test; assay type: functional; set-up: scale not given: the % may be the effect or the level left
In short: (§1)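 Mice swam 10 min in a 25-cm glass cylinder (10 cm diameter) holding 15 cm of water at 23 1 °C. Twenty-four hours later, drug was given po 60 min before retesting. Immobility (floating upright with only small movements keeping head above water) was totalled over the last 5 min of the 6-min test.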

[5] = biological target: D(2) dopamine receptor (Homo sapiens, UniProt P14416); assay: Inhibition of dopamine D2 receptor
Chain of D(2) dopamine receptor (P14416 whole entry): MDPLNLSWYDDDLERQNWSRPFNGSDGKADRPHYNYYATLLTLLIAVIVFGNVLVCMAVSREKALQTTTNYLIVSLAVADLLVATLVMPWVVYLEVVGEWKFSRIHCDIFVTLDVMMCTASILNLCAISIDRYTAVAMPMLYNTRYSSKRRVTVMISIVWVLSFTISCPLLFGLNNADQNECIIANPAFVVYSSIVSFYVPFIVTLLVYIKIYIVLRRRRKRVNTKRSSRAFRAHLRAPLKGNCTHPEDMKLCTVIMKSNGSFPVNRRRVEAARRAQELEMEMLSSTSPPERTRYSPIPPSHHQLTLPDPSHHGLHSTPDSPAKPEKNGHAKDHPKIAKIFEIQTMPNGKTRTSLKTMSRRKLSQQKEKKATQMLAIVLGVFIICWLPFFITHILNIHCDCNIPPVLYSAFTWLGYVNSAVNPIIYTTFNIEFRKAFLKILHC

[6] = biological target: D(3) dopamine receptor (Homo sapiens, UniProt P35462); assay: Inhibition of dopamine D3 receptor
Chain of D(3) dopamine receptor (P35462 whole entry): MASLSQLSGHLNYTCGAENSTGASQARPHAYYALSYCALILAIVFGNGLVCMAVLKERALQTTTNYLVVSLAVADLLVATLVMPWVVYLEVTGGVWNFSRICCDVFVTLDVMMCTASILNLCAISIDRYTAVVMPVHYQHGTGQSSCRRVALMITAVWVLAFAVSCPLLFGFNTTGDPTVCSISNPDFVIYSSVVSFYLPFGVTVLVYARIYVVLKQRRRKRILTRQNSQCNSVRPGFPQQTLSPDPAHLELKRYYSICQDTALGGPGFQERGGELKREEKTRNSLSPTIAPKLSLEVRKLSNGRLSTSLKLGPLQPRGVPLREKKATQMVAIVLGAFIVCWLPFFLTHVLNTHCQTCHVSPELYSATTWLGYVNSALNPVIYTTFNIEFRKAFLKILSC

[7] = system: Mus musculus; assay: Antidepressant activity in mouse assessed as decrease in duration of immobility at 100 mg/kg, po during final 5 mins of the 6 mins session by forced swimming test; assay type: functional; set-up: scale not given: the % may be the effect or the level left; in short: as §1
[8] = biological target: T1, 5-hydroxytryptamine receptor 1A (Homo sapiens, UniProt P08908); assay: Inhibition of 5HT1A receptor
T1 sequence (P08908 whole entry): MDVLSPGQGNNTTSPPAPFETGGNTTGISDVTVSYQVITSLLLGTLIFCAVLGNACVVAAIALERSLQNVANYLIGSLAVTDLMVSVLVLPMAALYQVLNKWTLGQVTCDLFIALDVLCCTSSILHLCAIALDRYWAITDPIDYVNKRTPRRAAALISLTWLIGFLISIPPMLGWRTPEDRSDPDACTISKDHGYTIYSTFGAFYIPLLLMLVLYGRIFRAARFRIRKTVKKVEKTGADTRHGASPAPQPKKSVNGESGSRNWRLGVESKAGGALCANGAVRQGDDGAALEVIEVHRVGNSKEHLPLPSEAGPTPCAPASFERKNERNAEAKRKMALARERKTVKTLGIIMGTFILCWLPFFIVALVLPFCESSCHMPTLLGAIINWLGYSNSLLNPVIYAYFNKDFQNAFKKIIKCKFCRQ

[9] = biological target: T2, Cytochrome P450 1A2 (Homo sapiens, UniProt P05177); assay: Inhibition of CYP1A2; assay type: ADME
T2 sequence (P05177 whole entry): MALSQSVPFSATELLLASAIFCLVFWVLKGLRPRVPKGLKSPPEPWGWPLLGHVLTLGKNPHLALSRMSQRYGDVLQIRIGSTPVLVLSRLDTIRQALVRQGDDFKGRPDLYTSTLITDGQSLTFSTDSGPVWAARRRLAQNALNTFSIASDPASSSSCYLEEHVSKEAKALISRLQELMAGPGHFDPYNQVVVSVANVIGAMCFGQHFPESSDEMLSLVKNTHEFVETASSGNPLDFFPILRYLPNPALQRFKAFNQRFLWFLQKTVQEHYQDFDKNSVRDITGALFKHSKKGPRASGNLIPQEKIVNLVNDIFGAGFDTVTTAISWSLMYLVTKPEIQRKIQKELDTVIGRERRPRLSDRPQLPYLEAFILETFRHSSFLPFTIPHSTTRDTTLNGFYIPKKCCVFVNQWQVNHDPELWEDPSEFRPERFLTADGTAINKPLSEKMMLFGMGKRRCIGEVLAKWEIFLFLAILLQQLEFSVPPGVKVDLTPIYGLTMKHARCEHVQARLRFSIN

[10] = biological target: Cytochrome P450 3A4 (Homo sapiens, UniProt P08684); assay: Inhibition of CYP3A4; assay type: ADME
Chain of Cytochrome P450 3A4 (P08684 whole entry): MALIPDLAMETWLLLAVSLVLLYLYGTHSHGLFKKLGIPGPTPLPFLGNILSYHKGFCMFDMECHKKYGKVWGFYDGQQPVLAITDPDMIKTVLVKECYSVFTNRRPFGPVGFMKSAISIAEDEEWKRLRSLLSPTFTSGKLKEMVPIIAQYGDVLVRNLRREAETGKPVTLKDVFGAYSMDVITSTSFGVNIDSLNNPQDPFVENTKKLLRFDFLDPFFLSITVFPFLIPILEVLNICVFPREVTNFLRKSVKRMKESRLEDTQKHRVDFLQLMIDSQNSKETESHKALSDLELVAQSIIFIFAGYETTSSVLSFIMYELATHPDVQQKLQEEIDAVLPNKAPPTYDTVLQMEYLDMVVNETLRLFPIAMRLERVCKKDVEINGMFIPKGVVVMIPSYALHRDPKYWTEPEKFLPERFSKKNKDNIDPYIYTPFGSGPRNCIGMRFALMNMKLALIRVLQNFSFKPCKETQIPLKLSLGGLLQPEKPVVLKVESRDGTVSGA

[11] = biological target: T3, D(4) dopamine receptor (Homo sapiens, UniProt P21917); assay: Inhibition of dopamine D4 receptor
T3 sequence (P21917 whole entry): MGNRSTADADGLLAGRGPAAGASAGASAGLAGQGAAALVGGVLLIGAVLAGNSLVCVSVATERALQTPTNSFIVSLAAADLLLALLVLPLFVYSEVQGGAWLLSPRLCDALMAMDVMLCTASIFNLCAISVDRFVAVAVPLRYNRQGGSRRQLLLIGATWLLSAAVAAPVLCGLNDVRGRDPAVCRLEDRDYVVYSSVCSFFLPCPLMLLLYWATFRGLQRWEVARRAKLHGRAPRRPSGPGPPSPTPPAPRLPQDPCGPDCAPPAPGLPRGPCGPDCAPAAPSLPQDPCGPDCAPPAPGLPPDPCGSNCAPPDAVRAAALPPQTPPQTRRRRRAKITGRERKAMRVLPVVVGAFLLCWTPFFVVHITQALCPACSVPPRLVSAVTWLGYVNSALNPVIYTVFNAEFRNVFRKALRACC

[12] = biological target: Cytochrome P450 2D6 (Homo sapiens, UniProt P10635); assay: Inhibition of CYP2D6; assay type: ADME
Chain of Cytochrome P450 2D6 (P10635 whole entry): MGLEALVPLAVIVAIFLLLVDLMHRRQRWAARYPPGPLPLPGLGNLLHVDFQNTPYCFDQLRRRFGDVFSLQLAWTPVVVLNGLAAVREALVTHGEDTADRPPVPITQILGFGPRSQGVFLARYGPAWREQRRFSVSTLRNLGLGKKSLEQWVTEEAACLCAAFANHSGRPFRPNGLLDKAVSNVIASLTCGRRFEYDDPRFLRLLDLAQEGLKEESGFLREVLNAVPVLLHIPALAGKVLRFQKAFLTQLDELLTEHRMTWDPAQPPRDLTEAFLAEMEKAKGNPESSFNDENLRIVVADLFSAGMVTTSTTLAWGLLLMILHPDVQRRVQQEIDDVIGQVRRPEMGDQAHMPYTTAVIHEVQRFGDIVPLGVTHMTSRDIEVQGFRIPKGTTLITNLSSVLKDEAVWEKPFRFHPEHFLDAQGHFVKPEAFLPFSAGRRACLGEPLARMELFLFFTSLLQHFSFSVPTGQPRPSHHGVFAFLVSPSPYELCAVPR

Chain of 5-hydroxytryptamine receptor 7 (P34969 whole entry): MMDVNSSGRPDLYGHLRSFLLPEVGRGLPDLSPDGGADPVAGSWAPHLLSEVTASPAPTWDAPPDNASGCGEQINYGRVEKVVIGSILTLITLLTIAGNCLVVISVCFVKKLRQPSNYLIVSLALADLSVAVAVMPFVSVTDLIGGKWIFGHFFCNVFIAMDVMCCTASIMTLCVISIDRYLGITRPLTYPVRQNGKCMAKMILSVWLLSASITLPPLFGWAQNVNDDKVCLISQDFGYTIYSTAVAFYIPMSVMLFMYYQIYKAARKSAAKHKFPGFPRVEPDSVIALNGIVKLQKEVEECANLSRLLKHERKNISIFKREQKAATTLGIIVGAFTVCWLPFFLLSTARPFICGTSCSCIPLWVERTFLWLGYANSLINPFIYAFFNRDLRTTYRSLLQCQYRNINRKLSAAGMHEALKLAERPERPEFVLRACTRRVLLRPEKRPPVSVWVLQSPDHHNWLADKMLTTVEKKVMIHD

- IC50 [1]: 333 nM
- IC50 [2]: 713 nM
- IC50 [3]: 9700 nM
- IC50 [5]: 2540 nM
- IC50 [6]: 915 nM
- IC50 [8]: 54 nM
- IC50 [9]: > 20000 nM
- IC50 [10]: > 20000 nM
- IC50 [11]: 984 nM
- IC50 [12]: > 20000 nM
Structure (SMILES): Cc1c(C(=O)NCCCN2CCN(c3cccc(Cl)c3Cl)CC2)cc(-c2ccccc2)n1C
- Activity [4]: 80%
- Activity [7]: <25%
